From ChEMBL document CHEMBL1157792, “Pachycladins A-E, prostate cancer invasion and migration inhibitory Eunicellin-based diterpenoids from the red sea soft coral Cladiella pachyclados” (J Nat Prod, 2010)
Active and inactive are the calls of the source. The rule behind the calls is not given here.

Legend:
Assay type in all cases: functional, cell-based
PC-3 [1] = experiment: Antimigratory activity against human PC3 cells at 10 uM by wound-healing assay
Summary of the method: (§1)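 Confluent PC-3 monolayers (>90%) in RPMI with 10% FBS, scratched with a pipet tip, washed with PBS, then given compound in DMSO, in triplicate, with DMSO vehicle control. Incubated 24 h serum-starved at 37 °C, fixed and stained with Diff Quick. Migrated cells counted in three or more random 400× fields; mean (SEM) per field.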

PC-3 [2] = experiment: Antiinvasive activity against human PC3 cells at 10 uM by cultrex cell invasion assay
Summary of the method: (§2)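 PC-3 cells (50 000 per well) in serum-free RPMI seeded into the top chamber of wells coated with basement membrane extract (4 h, 37 °C), with compound in the top chamber. Lower chamber: RPMI with 10% FBS, fibronectin and N-formyl-met-leu-phe (10 nM) as chemoattractants. After 24 h at 37 °C, invaded cells stained with calcein-AM for 1 h; fluorescence read at ex 485/em 520 nm.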

PC-3 [3] = experiment: Antimigratory activity against human PC3 cells at 50 uM by wound-healing assay; summary of the method: as §1
PC-3 [4] = experiment: Antiinvasive activity against human PC3 cells at 50 uM by cultrex cell invasion assay; summary of the method: as §2
PC-3 [5] = experiment: Antiproliferative activity against human PC3 cells at 50 uM after 96 hrs by MTT assay
Summary of the method: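 PC-3 cells (8 × 10^3 per well) allowed to attach for 24 h, then given serum-free RPMI with compound at 50, 20, 10 or 5 µM for 96 h at 37 °C, 5% CO2. MTT added for 4 h, formazan solubilized, absorbance read at 550 nm. Cell number taken from a hemocytometer-based standard curve; IC50 obtained by nonlinear regression of log concentration against cells/well.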

PC-3 [6] = experiment: Antimigratory activity against human PC3 cells at 200 uM by wound-healing assay; summary of the method: as §1

Structure (SMILES)	Activity (PC-3 [3])	also measured
CC(=O)O[C@]1(C)CC[C@H](C(C)C)[C@@H]2[C@H]1[C@H]1C[C@](C)(O)[C@@H](O)CC[C@@](C)(OC(C)=O)[C@@H]2O1	–	Activity_index (PC-3 [1]): Active; Activity (PC-3 [2]): Active
C=C1CC[C@H](C(C)C)[C@@H]2[C@H]1[C@H]1C/C(C)=C\CC[C@@](C)(O)[C@@H]2O1	Active	–
C=C1CC[C@H](C(C)C)[C@@H]2[C@H]1[C@H]1CC(=C)[C@@H](OC(C)=O)CC[C@@](C)(OC(C)=O)[C@@H]2O1	Active	–
C=C1C[C@H]2O[C@H]([C@H]3[C@@H]2[C@](C)(OC(C)=O)CC[C@@H]3C(C)C)[C@@]2(C)CC[C@]1(O)O2	Active	–
C=C1CC[C@H](C(C)C)[C@@H]2[C@H]1[C@H]1CC(=C)[C@@H](O)CC[C@@](C)(OC(C)=O)[C@@H]2O1	Active	–
C=C1CC[C@H](C(C)C)[C@@H]2[C@H]1[C@H]1C[C@](C)(O)[C@@H](O)CC[C@@](C)(OC(C)=O)[C@@H]2O1	Active	–
C=C1C[C@H]2O[C@H]([C@@H]3[C@@H](C(C)C)[C@H](O)C[C@@](C)(OC(=O)CCC)[C@@H]32)[C@](C)(OC(C)=O)CC[C@@H]1O	Active	–
C=C1CC[C@H](C(C)C)[C@@H]2[C@H]1[C@H]1CC(=C)[C@@H](OC(C)=O)CC[C@@](C)(O)[C@@H]2O1	Active	–
C=C1CC[C@H](C(C)C)[C@@H]2[C@H]1[C@H]1C[C@](C)(O)[C@@H](OC)CC[C@@](C)(O)[C@@H]2O1	Active	Activity (PC-3 [4]): Active
CCCC(=O)O[C@]1(C)CC[C@H](C(C)C)[C@@H]2[C@H]1[C@H]1C[C@](C)(O)[C@@H](O)CC[C@@](C)(OC(C)=O)[C@@H]2O1	Active	Activity (PC-3 [5]): inactive; Activity (PC-3 [4]): Active
C=C1CC[C@H](C(C)C)[C@@H]2[C@H]1[C@H]1C[C@](C)(O)[C@@H](O)CC[C@@](C)(O)[C@@H]2O1	Active	Activity (PC-3 [4]): Active
O=C1NC(=O)/C(=C/c2ccc(O)cc2)N1	–	Activity (PC-3 [6]): Active
C=C1C[C@H]2O[C@H]([C@@H]3[C@@H](C(C)C)[C@H](O)C[C@@](C)(OC(C)=O)[C@@H]32)[C@](C)(OC(C)=O)CC[C@@H]1O	Active	–
C=C1CC[C@H](C(C)C)[C@@H]2[C@H]1[C@H]1CC(=C)[C@]3(O)CC[C@@](C)(O3)[C@@H]2O1	Active	–
CC(=O)O[C@]1(C)CC[C@H](C(C)C)[C@@H]2[C@H]1[C@H]1C[C@]3(C)CCC[C@@](C)(O3)[C@@H]2O1	Active	Activity (PC-3 [4]): Active
C=C1CC[C@H](C(C)C)[C@@H]2[C@H]1[C@@H]1CC(=C)[C@@H](O)CC[C@](C)(O)[C@H]2O1	Active	–
